Assay results from ChEMBL document CHEMBL4316620, “Dihydropyrrolones as bacterial quorum sensing inhibitors” (Bioorg Med Chem Lett, 2019).
The source made the active and inactive calls. The rule behind the calls is not given here.

Key:
[1] = Inhibition of quorum sensing system in Pseudomonas aeruginosa MH602 PlasB::gfp at 125 uM incubated for 15 hrs by GFP reporter gene assay
In short: (§1)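 Reporter strain P. aeruginosa PlasB::gfp (PAMH602) makes its own AHL; lasB promoter drives GFP-ASV. Cultures incubated with compound over 250–31.25 µM at 37 °C for 15 h, then GFP fluorescence read at 535 nm. QSI expressed as % relative to untreated PAMH602 negative control. Furanone positive control.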

Pseudomonas aeruginosa [2] = test: Toxicity in Pseudomonas aeruginosa MH602 PlasB::gfp assessed as inhibition of bacterial growth at 31.25 uM incubated for 15 hrs by spectrophotometry; type: organism-based; conditions: MH602, 15 h, read-out: GI
[3] = Inhibition of quorum sensing system in Pseudomonas aeruginosa MH602 PlasB::gfp at 250 uM incubated for 15 hrs by GFP reporter gene assay; in short: as §1
Pseudomonas aeruginosa [4] = test: Toxicity in Pseudomonas aeruginosa MH602 PlasB::gfp assessed as inhibition of bacterial growth at 62.5 uM incubated for 15 hrs by spectrophotometry; type: organism-based; conditions: MH602, 15 h, read-out: GI
Pseudomonas aeruginosa [5] = test: Toxicity in Pseudomonas aeruginosa MH602 PlasB::gfp assessed as inhibition of bacterial growth at 125 uM incubated for 15 hrs by spectrophotometry; type: organism-based; conditions: MH602, 15 h, read-out: GI
[6] = Inhibition of quorum sensing system in Pseudomonas aeruginosa MH602 PlasB::gfp at 31.25 uM incubated for 15 hrs by GFP reporter gene assay; in short: as §1
Pseudomonas aeruginosa [7] = test: Inhibition of biofilm formation in Pseudomonas aeruginosa PAO1 at 62.5 uM incubated for 6 hrs by crystal violet staining based method; type: functional; conditions: PAO1, 6 h
In short: (§2)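 P. aeruginosa PA01 biofilm. Cultures grown with or without test compound for 6 h. Biofilm biomass quantified by crystal violet staining (OD550). % inhibition calculated relative to DMSO control.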

[8] = Inhibition of quorum sensing system in Pseudomonas aeruginosa MH602 PlasB::gfp at 62.5 uM incubated for 15 hrs by GFP reporter gene assay; in short: as §1
Pseudomonas aeruginosa [9] = test: Inhibition of biofilm formation in Pseudomonas aeruginosa PAO1 at 250 uM incubated for 6 hrs by crystal violet staining based method; type: functional; conditions: for inhibition at 250 µM: PAO1, 6 h; in short: as §2
Pseudomonas aeruginosa [10] = test: Toxicity in Pseudomonas aeruginosa MH602 PlasB::gfp assessed as inhibition of bacterial growth at 250 uM incubated for 15 hrs by spectrophotometry; type: organism-based; conditions: MH602, 15 h, read-out: GI

SMILES | inhibition [1] [%] | inhibition [3] [%] | inhibition [6] [%] | inhibition [8] [%] | inhibition at 31.25 µM (Pseudomonas aeruginosa [2]) [%] | inhibition at 62.5 µM (Pseudomonas aeruginosa [4]) [%] | inhibition at 125 µM (Pseudomonas aeruginosa [5]) [%] | inhibition at 62.5 µM (Pseudomonas aeruginosa [7]) [%] | inhibition at 250 µM (Pseudomonas aeruginosa [9]) [%] | inhibition at 250 µM (Pseudomonas aeruginosa [10]) [%] | inhibition (Pseudomonas aeruginosa [9])
C=C1C(c2ccc(Br)cc2)=CC(=O)N1c1ccsc1 | 75 | 86 | 49.9 | 59.9 | ≤ 15 | ≤ 15 | 15 to 30 | 47 | 87.4 | > 30 | 
C=C1NC(=O)C(C)=C1c1ccc(F)cc1 | 59.9 | 66.5 | 26.3 | 32.1 | ≤ 15 | ≤ 15 | ≤ 15 |  | 4.4 | ≤ 15 | 
O=C1C=C(c2ccc(F)cc2)CN1 | 40.2 | 63 | 27.1 | 28.7 | ≤ 15 | ≤ 15 | ≤ 15 |  |  | ≤ 15 | inactive
COc1ccc(C2=CC(=O)NC2)cc1 | 48.5 | 66.5 | 26.9 | 27.2 | ≤ 15 | ≤ 15 | ≤ 15 |  |  | ≤ 15 | inactive
C=C1C(c2ccc(Br)cc2)=CC(=O)N1c1ccc(S(C)(=O)=O)cc1 | 58.1 | 58.7 | 11.2 | 31.3 | ≤ 15 | ≤ 15 | ≤ 15 |  | 10.3 | 15 to 30 | 
C=C1C(c2ccccc2F)=CC(=O)N1c1cccc(Cl)c1 | 57.3 | 64.4 | 38.7 | 49.6 | ≤ 15 | ≤ 15 | ≤ 15 |  | 46.9 | ≤ 15 | 
C=C1C(c2ccc(Br)cc2)=CC(=O)N1c1csc2ccccc12 | 55.6 | 67.4 | 34.1 | 42.8 | ≤ 15 | ≤ 15 | ≤ 15 |  | 13.2 | 15 to 30 | 
C=C1C(c2ccc(Br)cc2)=CC(=O)N1c1ccc(Br)cc1 | 50.5 | 54.3 | 8.81 | 40.4 | ≤ 15 | ≤ 15 | ≤ 15 |  | 17 | ≤ 15 | 
C=C1C(c2ccc(Br)cc2)=CC(=O)N1c1ccc(C)cc1 | 52.6 | 61.6 | 15.2 | 42.7 | ≤ 15 | ≤ 15 | ≤ 15 |  | 16.3 | 15 to 30 | 
O=C1C=C(c2ccc(Br)cc2)CN1 | 42.8 | 65.9 | 21.9 | 25 | ≤ 15 | ≤ 15 | ≤ 15 |  |  | ≤ 15 | inactive
C=C1C(c2ccccc2F)=CC(=O)N1c1ccc(Cl)cc1 | 57.9 | 59.4 | 36.2 | 51.6 | ≤ 15 | ≤ 15 | ≤ 15 |  | 46.5 | ≤ 15 | 
C=C1C(c2ccc(Br)cc2)=CC(=O)N1c1ccc(C(F)(F)F)cc1 | 48.4 | 52.8 | 11.2 | 45.8 | ≤ 15 | ≤ 15 | ≤ 15 |  | 37.5 | ≤ 15 | 
C=C1C(c2ccccc2F)=CC(=O)N1c1cccc(C)c1 | 39.7 | 59.1 | 25.3 | 25.5 | ≤ 15 | ≤ 15 | ≤ 15 |  | 42 | ≤ 15 | 
C=C1C(c2ccc(Br)cc2)=CC(=O)N1c1ccc(OC)cc1 | 61.8 | 73.3 | 14.4 | 32.1 | ≤ 15 | ≤ 15 | ≤ 15 |  | 54.9 | ≤ 15 | 
C=C1C(c2ccc(Br)cc2)=CC(=O)N1c1ccc(F)cc1 | 49.7 | 57.9 | 9.23 | 34.5 | ≤ 15 | ≤ 15 | ≤ 15 |  | 27.7 | ≤ 15 | 

Now from value to compound, other results behind:

inhibition [1] [%] | inhibition [3] [%] | inhibition [6] [%] | inhibition [8] [%] | SMILES | inhibition at 31.25 µM (Pseudomonas aeruginosa [2]) [%] | inhibition at 62.5 µM (Pseudomonas aeruginosa [4]) [%] | inhibition at 125 µM (Pseudomonas aeruginosa [5]) [%] | inhibition at 62.5 µM (Pseudomonas aeruginosa [7]) [%] | inhibition at 250 µM (Pseudomonas aeruginosa [9]) [%] | inhibition at 250 µM (Pseudomonas aeruginosa [10]) [%] | inhibition (Pseudomonas aeruginosa [9])
67.9 | 74.4 | 35.4 | 57.1 | C=C1NC(=O)C=C1c1cccc(C(F)(F)F)c1 | ≤ 15 | ≤ 15 | ≤ 15 |  | 50.3 | ≤ 15 | 
62 | 78.6 | 22 | 39.2 | C=C1C(c2ccc(Br)cc2)=CC(=O)N1c1ccccc1 | ≤ 15 | ≤ 15 | ≤ 15 |  | 35.2 | 15 to 30 | 
66.5 | 72.8 | 39.5 | 52.9 | C=C1NC(=O)C=C1c1cccc(F)c1 | ≤ 15 | ≤ 15 | ≤ 15 |  | 55.2 | ≤ 15 | 
59 | 71.5 | 19.6 | 31.6 | C=C1NC(=O)C=C1c1ccccc1 | ≤ 15 | ≤ 15 | ≤ 15 |  | 47.6 | ≤ 15 | 
48.8 | 67.9 | 24.4 | 30.5 | O=C1C=C(c2ccccc2F)CN1 | ≤ 15 | ≤ 15 | ≤ 15 |  | 10.9 | ≤ 15 | 
76.3 | 82.4 | 33.3 | 60.2 | C=C1NC(=O)C=C1c1ccc(F)cc1 | ≤ 15 | ≤ 15 | ≤ 15 |  | 46.1 | 15 to 30 | 
59.6 | 67.9 | 32.5 | 35.1 | C=C1NC(=O)C=C1c1ccc(CC)cc1 | ≤ 15 | ≤ 15 | ≤ 15 |  | 38.9 | ≤ 15 | 
43.3 | 50.5 | 29.3 | 34.7 | C=C1C(c2ccccc2F)=CC(=O)N1c1cccc(Br)c1 | ≤ 15 | ≤ 15 | ≤ 15 |  | 40.8 | ≤ 15 | 
